≈ marks a conversion by molar mass, not a printed value.

In experiment [1] the test system is Fusarium graminearum. Nature of the experiment: Antifungal activity against Gibberella zeae at 50 ug/mL. Format: functional.
The test system of experiment [2] is Botrytis cinerea. Nature of the experiment: Antifungal activity against Botrytis cinerea at 50 ug/mL. Format: functional.
Experiment [3] relates to Sclerotinia sclerotiorum. Nature of the experiment: Antifungal activity against Sclerotinia sclerotiorum at 50 ug/mL. Format: functional.
The test system of a further experiment is Cytospora. Nature of the experiment: Growth inhibition of Cytospora mandshurica. Format: functional.
In experiment [4] the test system is Sclerotinia sclerotiorum. Nature of the experiment: Antifungal activity against Sclerotinia sclerotiorum. Format: functional, organism-based.
For another experiment, the system named is Rhizoctonia solani. Nature of the experiment: Growth inhibition of Rhizoctonia solani. Format: functional, organism-based. The procedure, abridged:
(§1)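 In vitro inhibition of mycelial growth, with hymexazol as the reference fungicide. The EC50, the concentration that inhibits growth by 50%, was read from a dose–response curve. Results come from three separate experiments, each run in triplicate.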

A further experiment relates to Fusarium oxysporum. Nature of the experiment: Growth inhibition of Fusarium oxysporum. Format: functional, organism-based. A digest of the protocol:
as §1

Experiment [5] concerns Colletotrichum gloeosporioides. Nature of the experiment: Growth inhibition of Colletotrichum gloeosporioides. Format: functional, organism-based.
For experiment [6], the system named is Botrytis cinerea. Nature of the experiment: Antifungal activity against Botrytis cinerea. Format: functional, organism-based.
In a further experiment the test system is Pyricularia grisea. Nature of the experiment: Growth inhibition of Pyricularia grisea. Format: functional, organism-based.
A further experiment deals with Pyricularia oryzae. Nature of the experiment: Growth inhibition of Pyricularia oryzae. Format: functional, organism-based.
The next experiment concerns Phytophthora infestans. Nature of the experiment: Growth inhibition of Phytophthora infestans. Format: functional, organism-based.
Experiment [7] deals with Fusarium graminearum. Nature of the experiment: Antifungal activity against Gibberella zeae. Format: functional, organism-based. A digest of the protocol: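 In vitro inhibition of fungal mycelial growth. EC50 read from the dose–response curve. Three separate experiments, each in triplicate. Hymexazol was the standard reference.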

Take `C=CCS(=O)(=O)c1nnc(-c2cc(OC)c(OC)c(OC)c2)s1`: the inhibition (in general, the drop in the measured response relative to a control, in per cent) at 50 µg/mL was determined as 14% in the experiment on Fusarium graminearum [1], 47.3% with Botrytis cinerea [2] and 40.5% in the experiment on Sclerotinia sclerotiorum [3].

On to `COc1cccc(CS(=O)(=O)c2nnc(-c3cc(OC)c(OC)c(OC)c3)s2)c1`, for which the figures for the inhibition at 50 µg/mL in the experiment with Fusarium graminearum [1], in the experiment with Botrytis cinerea [2] and in the experiment with Sclerotinia sclerotiorum [3] were 43.2%, 53.4% and 74.5%, respectively.

Regarding `CCCS(=O)(=O)c1nnc(-c2cc(OC)c(OC)c(OC)c2)o1`, the values for the inhibition at 50 µg/mL in the experiment with Fusarium graminearum [1], in the experiment on Botrytis cinerea [2] and with Sclerotinia sclerotiorum [3] were 59%, 59.4% and 64%, respectively.

For the compound `CCOC(=O)CS(=O)(=O)c1nnc(-c2cc(OC)c(OC)c(OC)c2)o1`, the inhibition at 50 µg/mL was 52% in the experiment on Fusarium graminearum [1], 81.9% in the experiment with Botrytis cinerea [2] and 79.9% in the experiment on Sclerotinia sclerotiorum [3].

Consider `COc1cccc(CS(=O)(=O)c2nnc(-c3cc(OC)c(OC)c(OC)c3)o2)c1`, for which the values for the inhibition at 50 µg/mL with Fusarium graminearum [1], with Botrytis cinerea [2] and with Sclerotinia sclerotiorum [3] were 5.7%, 38.1% and 40.6%, respectively.

For `CCS(=O)(=O)c1nnc(-c2cc(OC)c(OC)c(OC)c2)o1`, the inhibition at 50 µg/mL in the experiment with Botrytis cinerea [2] and in the experiment on Sclerotinia sclerotiorum [3] was 100% each time. Further, the EC50 (as a rule, the concentration giving half of the maximal effect) in the experiment on Cytospora turned out to be 20.5 µg/mL (≈ 62.4 µM); with Sclerotinia sclerotiorum [4] it was 4.3 µg/mL (≈ 13.1 µM); in the experiment with Rhizoctonia solani, 45.6 µg/mL (≈ 139 µM); with Fusarium oxysporum, 18 µg/mL (≈ 54.8 µM); in experiment [5] it was 26.3 µg/mL (≈ 80.1 µM); with Botrytis cinerea [6], 2.9 µg/mL (≈ 8.83 µM).

Turning to `C=CCS(=O)(=O)c1nnc(-c2cc(OC)c(OC)c(OC)c2)o1`, the inhibition at 50 µg/mL is 26.4% in the experiment with Fusarium graminearum [1], 40.9% in the experiment on Botrytis cinerea [2] and 40.9% in the experiment with Sclerotinia sclerotiorum [3].

For the compound `COc1cc(-c2nnc(S(=O)(=O)Cc3ccc([N+](=O)[O-])cc3)o2)cc(OC)c1OC`, the inhibition at 50 µg/mL amounted to 42.1% in the experiment on Fusarium graminearum [1], 76.8% in the experiment with Botrytis cinerea [2] and 62.2% in the experiment with Sclerotinia sclerotiorum [3].

`COc1cc(-c2nnc(S(=O)(=O)Cc3ccc(Cl)nc3)s2)cc(OC)c1OC`: the results for the inhibition at 50 µg/mL in the experiment on Fusarium graminearum [1], in the experiment with Botrytis cinerea [2] and in the experiment with Sclerotinia sclerotiorum [3] were -1.1%, 25.9% and 21.3%, respectively.

Regarding `COc1cc(-c2nnc(S(=O)(=O)Cc3ccccc3)s2)cc(OC)c1OC`, the inhibition at 50 µg/mL amounted to 8.3% in the experiment on Fusarium graminearum [1], 27.5% with Botrytis cinerea [2] and 22.9% in the experiment on Sclerotinia sclerotiorum [3].

In the case of `CCOC(=O)CS(=O)(=O)c1nnc(-c2cc(OC)c(OC)c(OC)c2)s1`, the figures for the inhibition at 50 µg/mL in the experiment on Fusarium graminearum [1], with Botrytis cinerea [2] and in the experiment with Sclerotinia sclerotiorum [3] were 21.1%, 49.7% and 49.4%, respectively.

`COc1cc(-c2nnc(S(=O)(=O)Cc3cccc([N+](=O)[O-])c3)o2)cc(OC)c1OC`: the values for the inhibition at 50 µg/mL in the experiment with Fusarium graminearum [1], in the experiment with Botrytis cinerea [2] and with Sclerotinia sclerotiorum [3] were 11.8%, 40.7% and 38.3%, respectively.

As for `COc1ccc(CS(=O)(=O)c2nnc(-c3cc(OC)c(OC)c(OC)c3)o2)cc1`, the inhibition at 50 µg/mL in the experiment on Fusarium graminearum [1] was found to be 33.9%; with Botrytis cinerea [2], 58.5%; in the experiment with Sclerotinia sclerotiorum [3], 58.5%.

As for `COc1cc(-c2nnc(S(=O)(=O)Cc3ccc(F)cc3)o2)cc(OC)c1OC`, the inhibition at 50 µg/mL in the experiment on Fusarium graminearum [1] came to 28.1%; with Botrytis cinerea [2] it was 41.6%; with Sclerotinia sclerotiorum [3], 62.7%.

Take `COc1cc(-c2nnc(S(=O)(=O)Cc3ccccc3Cl)o2)cc(OC)c1OC`: the inhibition at 50 µg/mL in the experiment on Fusarium graminearum [1] was 11.9%; with Botrytis cinerea [2], 26.1%; with Sclerotinia sclerotiorum [3], 39.6%.

For the compound `COc1ccccc1CS(=O)(=O)c1nnc(-c2cc(OC)c(OC)c(OC)c2)o1`, the results for the inhibition at 50 µg/mL with Fusarium graminearum [1], in the experiment with Botrytis cinerea [2] and in the experiment on Sclerotinia sclerotiorum [3] were 23.7%, 42.3% and 37.2%, respectively.

With `COc1cc(-c2nnc(S(=O)(=O)Cc3cccc(F)c3)o2)cc(OC)c1OC`, the inhibition at 50 µg/mL in the experiment on Fusarium graminearum [1] was determined as 9.3%; in the experiment on Botrytis cinerea [2], 35.8%; in the experiment on Sclerotinia sclerotiorum [3], 38.3%.

Consider `COc1cc(-c2nnc(S(=O)(=O)Cc3ccccc3F)o2)cc(OC)c1OC`, for which the figures for the inhibition at 50 µg/mL in the experiment with Fusarium graminearum [1], in the experiment with Botrytis cinerea [2] and in the experiment on Sclerotinia sclerotiorum [3] were 18.2%, 52.3% and 33.4%, respectively.

On to `COc1cc(-c2nnc(S(=O)(=O)Cc3ccc(Cl)cc3)o2)cc(OC)c1OC`, for which the inhibition at 50 µg/mL with Fusarium graminearum [1] is 23.3%; in the experiment with Botrytis cinerea [2] it was 30.8%; with Sclerotinia sclerotiorum [3], 35.5%.

`COc1cc(-c2nnc(S(=O)(=O)Cc3ccc(Cl)nc3)o2)cc(OC)c1OC`: the inhibition at 50 µg/mL was 38.9% with Fusarium graminearum [1], 60.3% in the experiment on Botrytis cinerea [2] and 67.9% in the experiment with Sclerotinia sclerotiorum [3].

Regarding `COc1cc(-c2nnc(S(C)(=O)=O)o2)cc(OC)c1OC`, the results for the inhibition at 50 µg/mL in the experiment with Fusarium graminearum [1], in the experiment with Botrytis cinerea [2] and with Sclerotinia sclerotiorum [3] were 55.8%, 100% and 100%, respectively. Moreover, the EC50 in the experiment with Pyricularia grisea amounted to 30.8 µg/mL (≈ 98 µM); in the experiment on Cytospora it was 80.5 µg/mL (≈ 256 µM); in the experiment with Sclerotinia sclerotiorum [4], 12.5 µg/mL (≈ 39.8 µM); with Pyricularia oryzae, 90.7 µg/mL (≈ 289 µM); in the experiment with Phytophthora infestans it was 83.2 µg/mL (≈ 265 µM); with Rhizoctonia solani, 93.3 µg/mL (≈ 297 µM). For the same compound, the concentration giving a half-maximal response (EC50) came out at 24.5 µg/mL (≈ 77.9 µM) in the experiment on Fusarium oxysporum, 21.8 µg/mL (≈ 69.4 µM) in [5], 28.8 µg/mL (≈ 91.6 µM) in the experiment on Fusarium graminearum [7] and 11.7 µg/mL (≈ 37.2 µM) with Botrytis cinerea [6].

With `COc1cc(-c2nnc(S(C)(=O)=O)s2)cc(OC)c1OC`, the inhibition at 50 µg/mL with Fusarium graminearum [1] amounted to 11.6%; with Botrytis cinerea [2], 27.1%; with Sclerotinia sclerotiorum [3], 40.7%.

Consider `COc1cc(-c2nnc(S(=O)(=O)Cc3ccc([N+](=O)[O-])cc3)s2)cc(OC)c1OC`, for which the inhibition at 50 µg/mL in the experiment with Fusarium graminearum [1] was -1.8%; with Botrytis cinerea [2], 30.3%; with Sclerotinia sclerotiorum [3], 20%.

For the compound `CCCS(=O)(=O)c1nnc(-c2cc(OC)c(OC)c(OC)c2)s1`, the inhibition at 50 µg/mL in the experiment on Fusarium graminearum [1] was determined as 13.5%; with Botrytis cinerea [2], 33.5%; in the experiment on Sclerotinia sclerotiorum [3], 38.1%.

For `COc1cc(-c2nnc(S(=O)(=O)Cc3ccc(Cl)cc3)s2)cc(OC)c1OC`, the inhibition at 50 µg/mL amounted to 5.5% with Fusarium graminearum [1], 20.8% with Botrytis cinerea [2] and 20.3% in the experiment on Sclerotinia sclerotiorum [3].

On to `COc1cc(-c2nnc(S(=O)(=O)Cc3ccccc3)o2)cc(OC)c1OC`, for which the inhibition at 50 µg/mL in the experiment with Fusarium graminearum [1] amounted to 54.9%; in the experiment with Botrytis cinerea [2], 67.3%; in the experiment on Sclerotinia sclerotiorum [3], 71.2%.

Consider `Cc1cc(O)no1` [HYMEXAZOL], for which the inhibition at 50 µg/mL with Fusarium graminearum [1] came to 52.9%; in the experiment on Botrytis cinerea [2], 75.4%; in the experiment on Sclerotinia sclerotiorum [3] it was 77.5%. The values for the EC50 in the experiment on Rhizoctonia solani and in the experiment with Fusarium oxysporum were 52.1 µg/mL (≈ 526 µM) and 29.1 µg/mL (≈ 294 µM), respectively.

Values taken from ChEMBL document CHEMBL1143061, “Synthesis and antifungal activities of 5-(3,4,5-trimethoxyphenyl)-2-sulfonyl-1,3,4-thiadiazole and 5-(3,4,5-trimethoxyphenyl)-2-sulfonyl-1,3,4-oxadiazole derivatives” (Bioorg Med Chem, 2007).
